Measured values published in ChEMBL document CHEMBL1250448, “Inhibitor hijacking of Akt activation” (Nat Chem Biol, 2009).

Legend:
[1] = target: T1, Phosphorylase b kinase gamma catalytic chain, liver/testis isoform (Homo sapiens) (UniProt P15735); test: Inhibition of PHKG2 at 1 uM in presence of 10 uM ATP by Select Screen kinase assay relative to untreated control
T1 sequence (whole entry): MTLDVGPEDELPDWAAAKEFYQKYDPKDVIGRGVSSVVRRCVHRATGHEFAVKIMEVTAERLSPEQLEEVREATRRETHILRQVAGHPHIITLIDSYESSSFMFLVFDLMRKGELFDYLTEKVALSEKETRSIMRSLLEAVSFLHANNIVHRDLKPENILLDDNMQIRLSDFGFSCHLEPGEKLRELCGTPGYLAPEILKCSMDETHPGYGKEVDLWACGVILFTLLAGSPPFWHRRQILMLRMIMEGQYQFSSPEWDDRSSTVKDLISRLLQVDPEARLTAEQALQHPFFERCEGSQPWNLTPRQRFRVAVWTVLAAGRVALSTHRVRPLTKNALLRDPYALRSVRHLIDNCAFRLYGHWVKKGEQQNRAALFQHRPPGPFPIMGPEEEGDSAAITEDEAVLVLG
Method in brief: (§1)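 Commercial SelectScreen profiling panel of 220 purified kinases. Each kinase was tested at a single inhibitor concentration of 1 μM, and activity was expressed as percent inhibition.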

[2] = target: Protein kinase C beta type (Homo sapiens) (UniProt P05771); test: Inhibition of PRKCB2 at 1 uM in presence of 10 uM ATP by Select Screen kinase assay relative to untreated control; method in brief: as §1
Chain of Protein kinase C beta type (Homo sapiens) (P05771 2-671 limits assumed): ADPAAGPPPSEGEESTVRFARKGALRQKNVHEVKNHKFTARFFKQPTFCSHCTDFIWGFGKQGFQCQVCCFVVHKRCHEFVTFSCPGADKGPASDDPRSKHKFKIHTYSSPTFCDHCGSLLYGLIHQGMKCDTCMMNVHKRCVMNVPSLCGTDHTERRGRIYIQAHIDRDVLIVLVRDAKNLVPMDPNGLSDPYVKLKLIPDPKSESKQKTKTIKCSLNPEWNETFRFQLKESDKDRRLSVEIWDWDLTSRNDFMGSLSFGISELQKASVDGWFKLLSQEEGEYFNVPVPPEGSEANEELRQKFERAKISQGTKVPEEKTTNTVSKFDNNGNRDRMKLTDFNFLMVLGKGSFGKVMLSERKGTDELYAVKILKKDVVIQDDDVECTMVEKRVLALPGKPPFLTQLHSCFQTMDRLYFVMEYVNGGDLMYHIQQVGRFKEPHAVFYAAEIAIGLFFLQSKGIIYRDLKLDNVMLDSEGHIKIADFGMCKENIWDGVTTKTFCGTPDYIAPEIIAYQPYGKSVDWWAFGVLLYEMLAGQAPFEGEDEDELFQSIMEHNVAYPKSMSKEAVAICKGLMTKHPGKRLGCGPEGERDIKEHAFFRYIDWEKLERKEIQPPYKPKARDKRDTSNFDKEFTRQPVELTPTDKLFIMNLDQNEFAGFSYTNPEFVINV

[3] = target: T2, Homeodomain-interacting protein kinase 4 (Homo sapiens) (UniProt Q8NE63); test: Inhibition of HIPK4 at 1 uM in presence of 10 uM ATP by Select Screen kinase assay relative to untreated control
T2 sequence (whole entry): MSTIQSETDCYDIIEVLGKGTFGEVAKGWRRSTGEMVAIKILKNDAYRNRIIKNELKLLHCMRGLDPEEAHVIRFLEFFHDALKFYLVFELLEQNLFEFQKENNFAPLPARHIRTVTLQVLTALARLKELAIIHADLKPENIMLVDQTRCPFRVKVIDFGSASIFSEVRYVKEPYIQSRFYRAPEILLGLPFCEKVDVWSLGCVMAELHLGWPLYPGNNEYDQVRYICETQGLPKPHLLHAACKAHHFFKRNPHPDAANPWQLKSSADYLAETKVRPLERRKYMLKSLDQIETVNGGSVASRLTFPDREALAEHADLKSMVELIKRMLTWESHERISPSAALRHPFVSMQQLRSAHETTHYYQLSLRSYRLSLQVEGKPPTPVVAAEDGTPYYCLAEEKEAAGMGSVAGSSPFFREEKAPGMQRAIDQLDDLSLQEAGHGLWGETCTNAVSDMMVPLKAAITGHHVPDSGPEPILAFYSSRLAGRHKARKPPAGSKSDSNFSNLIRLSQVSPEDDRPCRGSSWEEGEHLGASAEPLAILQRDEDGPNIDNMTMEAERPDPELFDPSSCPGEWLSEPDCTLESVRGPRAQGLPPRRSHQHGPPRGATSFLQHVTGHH
Method in brief: (§2)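 Single-concentration profiling at 1 μM against a panel of 220 purified kinases, run as an outsourced SelectScreen kinase profiling service. Activity is expressed as percent inhibition.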

[4] = target: Dual specificity mitogen-activated protein kinase kinase 1 (Homo sapiens) (UniProt Q02750); test: Inhibition of MAP2K1 at 1 uM in presence of 100 uM ATP by Select Screen kinase assay relative to untreated control; method in brief: as §2
Chain of Dual specificity mitogen-activated protein kinase kinase 1 (Homo sapiens) (Q02750 whole entry): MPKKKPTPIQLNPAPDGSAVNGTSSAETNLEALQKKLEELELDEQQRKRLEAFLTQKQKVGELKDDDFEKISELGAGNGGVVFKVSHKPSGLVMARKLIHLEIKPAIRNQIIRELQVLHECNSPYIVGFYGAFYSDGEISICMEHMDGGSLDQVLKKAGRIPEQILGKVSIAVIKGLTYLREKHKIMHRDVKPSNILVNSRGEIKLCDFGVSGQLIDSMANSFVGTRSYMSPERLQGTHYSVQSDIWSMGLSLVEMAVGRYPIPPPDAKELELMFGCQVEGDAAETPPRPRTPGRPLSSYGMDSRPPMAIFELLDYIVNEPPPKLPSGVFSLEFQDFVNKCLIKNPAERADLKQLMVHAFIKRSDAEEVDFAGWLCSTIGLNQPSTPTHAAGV

[5] = target: Dual specificity tyrosine-phosphorylation-regulated kinase 1A (Homo sapiens) (UniProt Q13627); test: Inhibition of DYRK1A at 1 uM in presence of 10 uM ATP by Select Screen kinase assay relative to untreated control
Method in brief: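 Single-point screen at 1 μM against a panel of 220 purified kinases, run by Invitrogen staff as a SelectScreen profiling service. Read-out is percent inhibition of kinase activity.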

[6] = target: BDNF/NT-3 growth factors receptor (Homo sapiens) (UniProt Q16620); test: Inhibition of NTRK2 at 1 uM in presence of 10 uM ATP by Select Screen kinase assay relative to untreated control; method in brief: as §1
Chain of BDNF/NT-3 growth factors receptor (Homo sapiens) (Q16620 32-822 limits assumed): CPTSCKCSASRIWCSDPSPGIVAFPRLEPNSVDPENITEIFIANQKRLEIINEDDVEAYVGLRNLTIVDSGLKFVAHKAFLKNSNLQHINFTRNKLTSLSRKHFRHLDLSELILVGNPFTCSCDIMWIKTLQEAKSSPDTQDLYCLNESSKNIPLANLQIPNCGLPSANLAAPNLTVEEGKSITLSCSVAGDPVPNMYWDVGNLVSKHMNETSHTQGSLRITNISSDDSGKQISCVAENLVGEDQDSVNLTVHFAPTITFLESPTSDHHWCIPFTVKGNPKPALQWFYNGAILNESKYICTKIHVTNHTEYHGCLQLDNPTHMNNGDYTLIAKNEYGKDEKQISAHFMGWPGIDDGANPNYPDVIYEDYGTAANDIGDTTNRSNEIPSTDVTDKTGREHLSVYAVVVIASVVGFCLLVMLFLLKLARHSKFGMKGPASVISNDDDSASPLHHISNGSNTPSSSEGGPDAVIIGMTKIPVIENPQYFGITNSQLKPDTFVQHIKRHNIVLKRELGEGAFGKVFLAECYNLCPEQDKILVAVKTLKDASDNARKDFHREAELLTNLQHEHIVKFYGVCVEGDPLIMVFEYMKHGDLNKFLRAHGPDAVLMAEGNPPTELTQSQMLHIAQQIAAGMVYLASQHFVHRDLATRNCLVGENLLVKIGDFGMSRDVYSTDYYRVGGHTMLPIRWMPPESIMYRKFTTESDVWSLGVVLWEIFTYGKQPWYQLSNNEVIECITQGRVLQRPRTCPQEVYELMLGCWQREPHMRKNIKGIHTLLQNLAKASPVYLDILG

[7] = target: Serine/threonine-protein kinase PAK 5 (Homo sapiens) (UniProt Q9P286); test: Inhibition of PAK7 at 1 uM in presence of 10 uM ATP by Select Screen kinase assay relative to untreated control; method in brief: as §1
Chain of Serine/threonine-protein kinase PAK 5 (Homo sapiens) (Q9P286 whole entry, looked up): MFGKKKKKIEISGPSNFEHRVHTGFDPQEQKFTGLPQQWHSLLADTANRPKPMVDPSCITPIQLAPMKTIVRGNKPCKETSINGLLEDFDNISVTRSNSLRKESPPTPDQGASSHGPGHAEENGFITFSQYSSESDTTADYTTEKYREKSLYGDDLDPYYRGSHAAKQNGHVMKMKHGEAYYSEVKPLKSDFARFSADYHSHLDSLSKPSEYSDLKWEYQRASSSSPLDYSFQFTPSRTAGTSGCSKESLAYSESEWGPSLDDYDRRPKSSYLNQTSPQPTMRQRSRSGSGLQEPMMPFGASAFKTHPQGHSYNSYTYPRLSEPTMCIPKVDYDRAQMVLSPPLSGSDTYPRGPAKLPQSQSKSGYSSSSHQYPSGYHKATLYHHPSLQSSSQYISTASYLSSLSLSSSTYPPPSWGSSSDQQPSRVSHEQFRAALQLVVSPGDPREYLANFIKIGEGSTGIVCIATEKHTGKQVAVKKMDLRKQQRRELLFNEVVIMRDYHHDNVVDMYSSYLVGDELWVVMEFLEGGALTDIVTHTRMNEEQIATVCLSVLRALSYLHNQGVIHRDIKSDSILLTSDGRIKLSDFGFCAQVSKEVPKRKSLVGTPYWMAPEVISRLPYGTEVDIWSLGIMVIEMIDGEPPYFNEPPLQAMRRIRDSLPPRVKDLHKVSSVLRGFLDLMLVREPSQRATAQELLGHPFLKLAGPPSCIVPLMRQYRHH

[8] = target: T3, Mitogen-activated protein kinase 13 (Homo sapiens) (UniProt O15264); test: Inhibition of MAPK13 at 1 uM in presence of 10 uM ATP by Select Screen kinase assay relative to untreated control; method in brief: as §2
T3 sequence (whole entry): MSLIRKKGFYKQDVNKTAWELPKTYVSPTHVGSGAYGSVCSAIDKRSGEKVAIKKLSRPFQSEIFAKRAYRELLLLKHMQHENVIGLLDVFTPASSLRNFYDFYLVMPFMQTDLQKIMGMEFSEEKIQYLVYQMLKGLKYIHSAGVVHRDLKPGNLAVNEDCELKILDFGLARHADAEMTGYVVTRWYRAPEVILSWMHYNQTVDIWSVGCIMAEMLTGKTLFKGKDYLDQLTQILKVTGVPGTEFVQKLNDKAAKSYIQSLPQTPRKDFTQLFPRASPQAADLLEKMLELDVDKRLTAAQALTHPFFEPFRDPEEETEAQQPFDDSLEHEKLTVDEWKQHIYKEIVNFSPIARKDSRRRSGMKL

[9] = target: Tyrosine-protein kinase Fyn (Homo sapiens) (UniProt P06241); test: Inhibition of FYN at 1 uM in presence of 10 uM ATP by Select Screen kinase assay relative to untreated control; method in brief: as §2
Chain of Tyrosine-protein kinase Fyn (Homo sapiens) (P06241 2-537 limits assumed): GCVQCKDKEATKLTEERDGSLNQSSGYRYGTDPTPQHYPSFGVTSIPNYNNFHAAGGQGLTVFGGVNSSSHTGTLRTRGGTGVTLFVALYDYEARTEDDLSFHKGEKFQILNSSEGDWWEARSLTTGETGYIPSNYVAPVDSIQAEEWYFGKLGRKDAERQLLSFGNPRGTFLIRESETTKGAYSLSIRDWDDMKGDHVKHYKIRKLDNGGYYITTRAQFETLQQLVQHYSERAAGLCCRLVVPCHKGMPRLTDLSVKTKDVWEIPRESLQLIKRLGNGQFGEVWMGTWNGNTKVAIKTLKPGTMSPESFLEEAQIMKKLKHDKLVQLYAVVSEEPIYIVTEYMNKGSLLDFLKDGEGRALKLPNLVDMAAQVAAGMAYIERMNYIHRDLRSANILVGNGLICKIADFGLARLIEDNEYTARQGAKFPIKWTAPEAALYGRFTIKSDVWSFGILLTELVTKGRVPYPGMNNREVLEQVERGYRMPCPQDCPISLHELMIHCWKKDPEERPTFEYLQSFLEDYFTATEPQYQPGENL

[10] = target: T4, Interleukin-1 receptor-associated kinase 4 (Homo sapiens) (UniProt Q9NWZ3); test: Inhibition of IRAK4 at 1 uM in presence of 10 uM ATP by Select Screen kinase assay relative to untreated control; method in brief: as §2
T4 sequence (whole entry): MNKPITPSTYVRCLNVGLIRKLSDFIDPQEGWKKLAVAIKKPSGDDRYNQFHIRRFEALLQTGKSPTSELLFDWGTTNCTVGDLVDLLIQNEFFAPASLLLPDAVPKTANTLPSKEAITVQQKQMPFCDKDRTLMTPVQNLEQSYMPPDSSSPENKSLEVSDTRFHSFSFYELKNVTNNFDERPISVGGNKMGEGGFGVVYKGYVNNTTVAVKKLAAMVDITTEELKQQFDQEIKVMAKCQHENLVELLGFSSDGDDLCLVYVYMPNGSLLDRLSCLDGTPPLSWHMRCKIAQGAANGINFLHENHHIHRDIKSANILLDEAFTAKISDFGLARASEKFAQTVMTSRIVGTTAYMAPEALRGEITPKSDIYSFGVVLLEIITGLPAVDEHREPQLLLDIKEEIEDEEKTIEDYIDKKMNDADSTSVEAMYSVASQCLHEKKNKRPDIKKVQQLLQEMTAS

COc1ccccc1N1CCN(c2ncnc3[nH]nc(Br)c23)CC1
inhibition [1]: 4% | inhibition [2]: 32% | inhibition [3]: 18% | inhibition [4]: 12% | inhibition [5]: 78% | inhibition [6]: 11% | inhibition [7]: 1% | inhibition [8]: 12% | inhibition [9]: 13% | inhibition [10]: 9%

Cc1n[nH]c2ccc(-c3cncc(OC[C@@H](N)Cc4c[nH]c5ccccc45)c3)cc12
inhibition [1]: 11% | inhibition [2]: 68% | inhibition [3]: 75% | inhibition [4]: 42% | inhibition [5]: 102% | inhibition [6]: 12% | inhibition [7]: 25% | inhibition [8]: 36% | inhibition [9]: 28% | inhibition [10]: 53%

O=C(NCCCNc1nc(Nc2cccc(NC(=O)N3CCCC3)c2)ncc1I)c1cccs1
inhibition [1]: 28% | inhibition [2]: 35% | inhibition [3]: 48% | inhibition [4]: 67% | inhibition [5]: 25% | inhibition [6]: 74% | inhibition [7]: 25% | inhibition [8]: 27% | inhibition [9]: 74% | inhibition [10]: 49%
